The subject of one assay is Mus musculus. Kind of assay: Analgesic activity against acetic acid-induced writhes in mouse at 50 mg/kg, po administered 30 mins before acetic acid challenge measured for 60 mins. The assay is classed as functional. The procedure, abridged:
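Mice of both sexes, 20–30 g, non-pregnant, groups of five; oral test dose given 30 min before 0.25 ml/mouse of 0.5% acetic acid; writhes counted over the following 60 min; group mean writhes expressed as percent decrease versus untreated control group of five mice.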

The subject of the next assay is Rattus norvegicus. The assay can be described thus: Antiinflammatory activity against carrageenan-induced paw edema in Charles Foster albino rat at 50 mg/kg, po administered 30 mins before carrageenan challenge measured after 1 to 3 hrs. The assay is classed as functional. The procedure, abridged:
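Groups of five rats, both sexes, 120–160 g, pregnant females excluded; 30 min after oral dose, 0.20 ml of 1% fresh carrageenan in 0.9% NaCl injected into hind-paw plantar aponeurosis; paw volume by water plethysmometer before and 1–3 h after; % inhibition = [1 − Dt/Dc] × 100 versus carrageenan-only control group of five.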
Background: The carrageenan paw model is a standard test of acute inflammation.

As to `N=C(/N=c1\scc(-c2ccccc2)n1-c1ccc(Cl)cc1)c1ccccn1`, the Activity came to 12% in the assay with Mus musculus and 17% with Rattus norvegicus.

Turning to `N=C(/N=c1\scc(-c2ccccc2)n1-c1ccc([N+](=O)[O-])cc1)c1ccccn1`, the Activity with Mus musculus is listed as 18%; with Rattus norvegicus, 26%.

Turning to `N=C(/N=c1\scc(-c2ccccc2)n1-c1ccccc1[N+](=O)[O-])c1ccccn1`, the Activity with Rattus norvegicus turned out to be 49%.

In the case of `CCOc1ccc(-c2cs/c(=N\C(=N)c3ccccn3)n2-c2ccccc2)cc1`, the figures for the Activity in the assay with Mus musculus and with Rattus norvegicus were 50% and 0%, respectively.

Turning to `Cc1ccccc1-n1c(-c2ccccc2)cs/c1=N\C(=N)c1ccccn1`, the Activity in the assay with Mus musculus is recorded as 50%; in the assay with Rattus norvegicus, 0%.

As to `COc1ccc(-n2c(-c3ccccc3)cs/c2=N\C(=N)c2ccccn2)cc1`, the figures for the Activity with Mus musculus and in the assay on Rattus norvegicus were 12% and 17%, respectively.

`CC(=O)c1ccc(-n2c(-c3ccccc3)cs/c2=N\C(=N)c2ccccn2)cc1`: the Activity in the assay with Mus musculus was 25%; in the assay on Rattus norvegicus it was 20%.

With `O=C(/N=c1\scc(-c2ccccc2)n1-c1ccc(Cl)cc1)c1cc(=O)[nH]c(=O)[nH]1`, the Activity in the assay with Rattus norvegicus was 2%.

Compound `O=C(CC1NC(=O)NC1=O)/N=c1\scc(-c2ccccc2)n1-c1ccccc1[N+](=O)[O-]` (stereo unspecified) had an Activity in the assay with Rattus norvegicus of 17%.

As for `O=C(CC1NC(=O)NC1=O)/N=c1\scc(-c2ccccc2)n1-c1ccc([N+](=O)[O-])cc1` (stereo unspecified), the Activity in the assay on Rattus norvegicus is 34%.

Regarding `N=C(/N=c1\scc(-c2ccc(Br)cc2)n1-c1ccc2ccccc2c1)c1ccccn1`, the Activity in the assay with Mus musculus came to 40%; in the assay with Rattus norvegicus, 0%.

In the case of `COc1ccc(-n2c(-c3ccccc3)cs/c2=N\C(=O)c2cc(=O)[nH]c(=O)[nH]2)cc1`, the Activity in the assay with Mus musculus is 8%; in the assay with Rattus norvegicus, 9%.

Regarding `CC(=O)c1ccc(-n2c(-c3ccccc3)cs/c2=N\C(=O)c2cc(=O)[nH]c(=O)[nH]2)cc1`, the results for the Activity with Mus musculus and in the assay with Rattus norvegicus were 8% and 12%, respectively.

Take `O=C(/N=c1\scc(-c2ccccc2)n1-c1ccccc1[N+](=O)[O-])c1cc(=O)[nH]c(=O)[nH]1`: in the assay on Rattus norvegicus, the Activity worked out at 25%.

Regarding `COc1ccc(-c2cs/c(=N\C(=O)c3cc(=O)[nH]c(=O)[nH]3)n2-c2ccc([N+](=O)[O-])cc2)cc1`, the Activity is on record as 10% in the assay on Mus musculus and 15% in the assay with Rattus norvegicus.

Take `COc1ccccc1-n1c(-c2ccccc2)cs/c1=N\C(=N)c1ccccn1`: in the assay on Rattus norvegicus, the Activity was 23%.

With `O=C(CC1NC(=O)NC1=O)/N=c1\scc(-c2ccccc2)n1-c1ccc(Cl)cc1` (stereo unspecified), the values for the Activity in the assay with Mus musculus and with Rattus norvegicus were 0% and 10%, respectively.

The compound `CC(=O)Oc1ccccc1C(=O)O` [ASPIRIN] registered an Activity with Rattus norvegicus of 43%.

Take `CC(C)Cc1ccc(C(C)C(=O)O)cc1` (stereo unspecified) [IBUPROFEN]: the Activity is listed as 50% with Mus musculus and 39% with Rattus norvegicus.

For the origin of these results see ChEMBL document CHEMBL1138560, “Synthesis of amidine and amide derivatives and their evaluation for anti-inflammatory and analgesic activities” (2009).
